Source: ChEMBL document CHEMBL4689842, “EUbOPEN Chemogenomics Library wave 1” (2021)

Test system: U2OS
Test: Multiplex assay against U2OS
Format: toxicity, cell-based
Settings: human
In short: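 Hoechst33342, BioTracker Green Microtubule Cytoskeleton Dye, MitoTracker Red and Annexin V Alexa Fluor 680 were added to live cells at seeding, and imaging on a CQ1 microscope at 37°C and 5% CO2 followed compound addition. Gating by CellPathfinder machine learning separated cells into Hoechst high-intensity objects or normal cells, then normal cells into healthy, pyknosed or fragmented nuclei, then pyknosed cells into mitotic or apoptotic. Per cents of healthy-nucleus cells are reported for the tubulin, mitochondrial-mass and membrane-permeability phenotypes.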

[1] = 12 h, 1 µM, compound concentration 1 uM, replicate 1
[2] = 12 h, 1 µM, compound concentration 1 uM, replicate 2
[3] = 12 h, 10 µM, compound concentration 10 uM, replicate 1
[4] = 12 h, 10 µM, compound concentration 10 uM, replicate 2
[5] = 24 h, 1 µM, compound concentration 1 uM, replicate 1
[6] = 24 h, 1 µM, compound concentration 1 uM, replicate 2
[7] = 24 h, 10 µM, compound concentration 10 uM, replicate 1
[8] = 24 h, 10 µM, compound concentration 10 uM, replicate 2
[9] = 48 h, 1 µM, compound concentration 1 uM, replicate 1
[10] = 48 h, 1 µM, compound concentration 1 uM, replicate 2
[11] = 48 h, 10 µM, compound concentration 10 uM, replicate 1
[12] = 48 h, 10 µM, compound concentration 10 uM, replicate 2

CNc1cc(Oc2cc(C(=O)Nc3cc(N4CCN(C)CC4)cc(C(F)(F)F)c3)ccc2C)ncn1
Population Apoptotic (%) [1]: 32%
Population Healthy Nuclei (%) [1]: 59%
Population Hoechst High Intensity Objects (%) [1]: 11%
Population Membrane Permeable-Phenotype (%) [1]: 4%
Population Mitochondria Different-Phenotype (%) [1]: 68%
Population Mitotic Cells (%) [1]: 67%
Population Normal (%) [1]: 88%
Population Pyknosed Nuclei (%) [1]: 30%
Population Tubulin-Different-Phenotype (%) [1]: 60%
Total Cell Count [1]: 176
Population Apoptotic (%) [2]: 54%
Population Fragmented Nuclei (%) [2]: 10%
Population Healthy Nuclei (%) [2]: 73%
Population Hoechst High Intensity Objects (%) [2]: 2%
Population Membrane Permeable-Phenotype (%) [2]: 10%
Population Mitochondria Different-Phenotype (%) [2]: 60%
Population Mitotic Cells (%) [2]: 45%
Population Normal (%) [2]: 97%
Population Pyknosed Nuclei (%) [2]: 16%
Population Tubulin-Different-Phenotype (%) [2]: 52%
Total Cell Count [2]: 56
Population Apoptotic (%) [3]: 90%
Population Fragmented Nuclei (%) [3]: 40%
Population Healthy Nuclei (%) [3]: 10%
Population Hoechst High Intensity Objects (%) [3]: 6%
Population Membrane Permeable-Phenotype (%) [3]: 100%
Population Mitochondria Different-Phenotype (%) [3]: 100%
Population Mitotic Cells (%) [3]: 9%
Population Normal (%) [3]: 93%
Population Pyknosed Nuclei (%) [3]: 48%
Population Tubulin-Different-Phenotype (%) [3]: 100%
Total Cell Count [3]: 116
Population Apoptotic (%) [4]: 73%
Population Fragmented Nuclei (%) [4]: 24%
Population Healthy Nuclei (%) [4]: 13%
Population Hoechst High Intensity Objects (%) [4]: 33%
Population Membrane Permeable-Phenotype (%) [4]: 58%
Population Mitochondria Different-Phenotype (%) [4]: 66%
Population Mitotic Cells (%) [4]: 26%
Population Normal (%) [4]: 66%
Population Pyknosed Nuclei (%) [4]: 61%
Population Tubulin-Different-Phenotype (%) [4]: 66%
Total Cell Count [4]: 70
Population Apoptotic (%) [5]: 46%
Population Fragmented Nuclei (%) [5]: 11%
Population Healthy Nuclei (%) [5]: 64%
Population Hoechst High Intensity Objects (%) [5]: 9%
Population Membrane Permeable-Phenotype (%) [5]: 10%
Population Mitochondria Different-Phenotype (%) [5]: 64%
Population Mitotic Cells (%) [5]: 53%
Population Normal (%) [5]: 90%
Population Pyknosed Nuclei (%) [5]: 23%
Population Tubulin-Different-Phenotype (%) [5]: 55%
Total Cell Count [5]: 174
Population Apoptotic (%) [6]: 50%
Population Fragmented Nuclei (%) [6]: 16%
Population Healthy Nuclei (%) [6]: 63%
Population Hoechst High Intensity Objects (%) [6]: 6%
Population Membrane Permeable-Phenotype (%) [6]: 13%
Population Mitochondria Different-Phenotype (%) [6]: 68%
Population Mitotic Cells (%) [6]: 50%
Population Normal (%) [6]: 93%
Population Pyknosed Nuclei (%) [6]: 19%
Population Tubulin-Different-Phenotype (%) [6]: 51%
Total Cell Count [6]: 58
Population Apoptotic (%) [7]: 93%
Population Fragmented Nuclei (%) [7]: 47%
Population Healthy Nuclei (%) [7]: 3%
Population Hoechst High Intensity Objects (%) [7]: 10%
Population Membrane Permeable-Phenotype (%) [7]: 100%
Population Mitochondria Different-Phenotype (%) [7]: 100%
Population Mitotic Cells (%) [7]: 6%
Population Normal (%) [7]: 89%
Population Pyknosed Nuclei (%) [7]: 48%
Population Tubulin-Different-Phenotype (%) [7]: 100%
Total Cell Count [7]: 120
Population Apoptotic (%) [8]: 76%
Population Fragmented Nuclei (%) [8]: 16%
Population Healthy Nuclei (%) [8]: 23%
Population Hoechst High Intensity Objects (%) [8]: 48%
Population Membrane Permeable-Phenotype (%) [8]: 80%
Population Mitochondria Different-Phenotype (%) [8]: 80%
Population Mitotic Cells (%) [8]: 23%
Population Normal (%) [8]: 51%
Population Pyknosed Nuclei (%) [8]: 60%
Population Tubulin-Different-Phenotype (%) [8]: 80%
Total Cell Count [8]: 76
Population Apoptotic (%) [9]: 54%
Population Fragmented Nuclei (%) [9]: 21%
Population Healthy Nuclei (%) [9]: 60%
Population Hoechst High Intensity Objects (%) [9]: 6%
Population Membrane Permeable-Phenotype (%) [9]: 11%
Population Mitochondria Different-Phenotype (%) [9]: 50%
Population Mitotic Cells (%) [9]: 45%
Population Normal (%) [9]: 93%
Population Pyknosed Nuclei (%) [9]: 18%
Population Tubulin-Different-Phenotype (%) [9]: 49%
Total Cell Count [9]: 163
Population Apoptotic (%) [10]: 50%
Population Fragmented Nuclei (%) [10]: 14%
Population Healthy Nuclei (%) [10]: 70%
Population Hoechst High Intensity Objects (%) [10]: 4%
Population Membrane Permeable-Phenotype (%) [10]: 24%
Population Mitochondria Different-Phenotype (%) [10]: 54%
Population Mitotic Cells (%) [10]: 50%
Population Normal (%) [10]: 95%
Population Pyknosed Nuclei (%) [10]: 14%
Population Tubulin-Different-Phenotype (%) [10]: 50%
Total Cell Count [10]: 51
Population Apoptotic (%) [11]: 96%
Population Fragmented Nuclei (%) [11]: 52%
Population Healthy Nuclei (%) [11]: 2%
Population Hoechst High Intensity Objects (%) [11]: 20%
Population Membrane Permeable-Phenotype (%) [11]: 100%
Population Mitochondria Different-Phenotype (%) [11]: 100%
Population Mitotic Cells (%) [11]: 3%
Population Normal (%) [11]: 80%
Population Pyknosed Nuclei (%) [11]: 45%
Population Tubulin-Different-Phenotype (%) [11]: 100%
Total Cell Count [11]: 142
Population Apoptotic (%) [12]: 47%
Population Fragmented Nuclei (%) [12]: 22%
Population Healthy Nuclei (%) [12]: 45%
Population Hoechst High Intensity Objects (%) [12]: 50%
Population Membrane Permeable-Phenotype (%) [12]: 89%
Population Mitochondria Different-Phenotype (%) [12]: 89%
Population Mitotic Cells (%) [12]: 52%
Population Normal (%) [12]: 50%
Population Pyknosed Nuclei (%) [12]: 31%
Population Tubulin-Different-Phenotype (%) [12]: 89%
Total Cell Count [12]: 85

COc1ccc(S(=O)(=O)N(CCO)c2ccccc2CN(C)C/C=C/c2ccc(Cl)cc2)cc1.O=P(O)(O)O
Population Apoptotic (%) [1]: 57%
Population Healthy Nuclei (%) [1]: 77%
Population Hoechst High Intensity Objects (%) [1]: 2%
Population Membrane Permeable-Phenotype (%) [1]: 62%
Population Mitochondria Different-Phenotype (%) [1]: 91%
Population Mitotic Cells (%) [1]: 42%
Population Normal (%) [1]: 97%
Population Pyknosed Nuclei (%) [1]: 13%
Total Cell Count [1]: 95
Population Apoptotic (%) [2]: 84%
Population Fragmented Nuclei (%) [2]: 9%
Population Healthy Nuclei (%) [2]: 74%
Population Hoechst High Intensity Objects (%) [2]: 8%
Population Membrane Permeable-Phenotype (%) [2]: 85%
Population Mitochondria Different-Phenotype (%) [2]: 100%
Population Mitotic Cells (%) [2]: 15%
Population Normal (%) [2]: 91%
Population Pyknosed Nuclei (%) [2]: 15%
Population Tubulin-Different-Phenotype (%) [2]: 100%
Total Cell Count [2]: 118
Population Apoptotic (%) [3]: 57%
Population Fragmented Nuclei (%) [3]: 11%
Population Healthy Nuclei (%) [3]: 81%
Population Hoechst High Intensity Objects (%) [3]: 5%
Population Membrane Permeable-Phenotype (%) [3]: 47%
Population Mitochondria Different-Phenotype (%) [3]: 20%
Population Mitotic Cells (%) [3]: 42%
Population Normal (%) [3]: 94%
Population Pyknosed Nuclei (%) [3]: 7%
Population Tubulin-Different-Phenotype (%) [3]: 28%
Total Cell Count [3]: 170
Population Apoptotic (%) [4]: 0%
Population Fragmented Nuclei (%) [4]: 10%
Population Healthy Nuclei (%) [4]: 89%
Population Hoechst High Intensity Objects (%) [4]: 16%
Population Membrane Permeable-Phenotype (%) [4]: 33%
Population Mitochondria Different-Phenotype (%) [4]: 16%
Population Mitotic Cells (%) [4]: 0%
Population Normal (%) [4]: 83%
Population Pyknosed Nuclei (%) [4]: 0%
Population Tubulin-Different-Phenotype (%) [4]: 12%
Total Cell Count [4]: 88
Population Apoptotic (%) [5]: 69%
Population Fragmented Nuclei (%) [5]: 14%
Population Healthy Nuclei (%) [5]: 63%
Population Hoechst High Intensity Objects (%) [5]: 3%
Population Membrane Permeable-Phenotype (%) [5]: 84%
Population Mitochondria Different-Phenotype (%) [5]: 100%
Population Mitotic Cells (%) [5]: 30%
Population Normal (%) [5]: 96%
Population Pyknosed Nuclei (%) [5]: 21%
Population Tubulin-Different-Phenotype (%) [5]: 100%
Total Cell Count [5]: 125
Population Apoptotic (%) [6]: 95%
Population Fragmented Nuclei (%) [6]: 16%
Population Healthy Nuclei (%) [6]: 58%
Population Hoechst High Intensity Objects (%) [6]: 8%
Population Membrane Permeable-Phenotype (%) [6]: 94%
Population Mitochondria Different-Phenotype (%) [6]: 98%
Population Mitotic Cells (%) [6]: 4%
Population Normal (%) [6]: 91%
Population Pyknosed Nuclei (%) [6]: 24%
Population Tubulin-Different-Phenotype (%) [6]: 98%
Total Cell Count [6]: 137
Population Apoptotic (%) [7]: 62%
Population Fragmented Nuclei (%) [7]: 5%
Population Healthy Nuclei (%) [7]: 87%
Population Hoechst High Intensity Objects (%) [7]: 2%
Population Membrane Permeable-Phenotype (%) [7]: 26%
Population Mitochondria Different-Phenotype (%) [7]: 13%
Population Mitotic Cells (%) [7]: 37%
Population Normal (%) [7]: 97%
Population Pyknosed Nuclei (%) [7]: 6%
Population Tubulin-Different-Phenotype (%) [7]: 22%
Total Cell Count [7]: 173
Population Apoptotic (%) [8]: 16%
Population Fragmented Nuclei (%) [8]: 4%
Population Healthy Nuclei (%) [8]: 85%
Population Hoechst High Intensity Objects (%) [8]: 8%
Population Membrane Permeable-Phenotype (%) [8]: 17%
Population Mitochondria Different-Phenotype (%) [8]: 26%
Population Mitotic Cells (%) [8]: 83%
Population Normal (%) [8]: 91%
Population Pyknosed Nuclei (%) [8]: 9%
Population Tubulin-Different-Phenotype (%) [8]: 11%
Total Cell Count [8]: 83
